# Experimental data collected from several papers.
# Protocols differ between the studies behind these lines.
# Target: Mitogen-activated protein kinase 11 (MAPK11, Homo sapiens, UniProt Q15759)
# Technique: competition with immobilised ligand
SMILES,test,setting,remaining binding [%]
CN(CCCC(F)(F)F)c1nccc(-c2cnn3ncccc23)n1,binding,1 µM,93
Nc1ncc2c(n1)-c1c([nH]c3ccc(C#CC4CC4)cc13)CCCC2,binding,1 µM,100
C[C@@H]1CN(c2ccc3ncc(-c4ccc5[nH]nc(C6CC6)c5c4)n3n2)C[C@H](C)O1,binding,50 nM,100
CN(C)CC#Cc1ccc(OCCCc2sc(N3CCc4cccc(C(=O)Nc5nc6ccccc6s5)c4C3)nc2C(=O)O)c(F)c1,cell-free assay,1 µM,100
CNC(=O)[C@@H]1CC[C@@H](n2c(-c3ccc4cnccc4c3)nc3ccc(C(=O)NCc4cccc(C(N)=O)c4)cc32)C1,binding,1 µM,100
O=C(c1ccc(Nc2ncc(Cl)c(-c3ccc(Cl)s3)n2)cc1)N1CCC(N2CCCC2)CC1,binding,1 µM,73
C[C@@H]1CCN(c2nccc(-c3cnn4ncccc34)n2)C1,binding,1 µM,100
CC(=O)N1CCC(c2ccc(C(=O)NC3=NCCN3)cc2C(F)(F)F)CC1,cell-free assay,1 µM,98
Cc1cnn2ncc(-c3ccnc(N(C)C)n3)c2c1,binding,1 µM,100
CCN1CCN(Cc2ccc(C(=O)Nc3ccc(C)c(Oc4ccc5c(c4)CC(=O)N5)c3)cc2C(F)(F)F)CC1,binding,1 µM,7
C[C@@]1(Cc2ccc(C#N)cc2)C(=O)N(c2cc(Cl)cc(Cl)c2)c2ncc(C(=O)NC3(c4nc(C5CCC5)no4)CC3)n21,cell-free assay,1 µM,100
O=C(Nc1c[nH]nc1C(=O)NC1CCNCC1)c1cc(F)cc(F)c1,binding,1 µM,97
FC(F)(F)Oc1cccc(-c2cnc3ccc(-c4ccncc4)nn23)c1,cell-free assay,5 µM,89
COc1cnc(Nc2cccc(S(N)(=O)=O)c2)nc1N1CCN(c2ccccc2)C(=O)C1,binding,1 µM,100
CCS(=O)(=O)c1cc2cc(C[C@@](O)(CC(C)(C)c3ccc(F)cc3C(N)=O)C(F)(F)F)[nH]c2cn1,cell-free assay,1 µM,100
CN(C)c1ncc(F)c(-c2cnn3ncccc23)n1,binding,1 µM,100
CSc1cccnc1N1CCN(Cc2nc3ccccc3[nH]2)CC1,cell-free assay,1 µM,100
O=C(c1ccc(Nc2ncc(Cl)c(-c3cc4ccccc4s3)n2)cc1)N1CCC(N2CCCC2)CC1,binding,1 µM,82
NS(=O)(=O)c1cc(NC(=O)C2(c3ccccc3Cl)CC2)ccc1Oc1cccc(Cl)c1,cell-free assay,1 µM,68
CN(C)c1nccc(-c2cnn3ncccc23)n1,binding,1 µM,100
C[C@@H]1CN(c2cc(-c3n[nH]c4ccc(OC5(C)CC5)cc34)ncn2)C[C@H](C)O1,cell-free assay,0.1 µM,89
N#Cc1ccccc1CSc1nnc2c(n1)[nH]c1ccccc12,binding,10 µM,94
